ChEMBL document CHEMBL1129428 (J Med Chem, 1996)

How the values were obtained:
[1] = tested on: Mus musculus; assay: Anticonvulsant activity after intraperitoneal injection into mice by using MES screen test after 0.5 hr; format: functional
[2] = tested on: Mus musculus; assay: Anticonvulsant activity after intraperitoneal injection into mice measured in a maximal electroshock scree (MES) screen; format: functional
[3] = tested on: Mus musculus; assay: Toxicity after intraperitoneal injection into mice by using toxicity screen test after 0.5 hr; format: organism-based; conditions: in vivo, ip
How it was run: (§1)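 Mice injected intraperitoneally at 30, 100 and 300 mg/kg and examined 0.5 and 4 h afterwards. Each entry is the minimum dose giving activity (MES protection, scPTZ protection, or rotorod failure for neurotoxicity) in half or more of the mice. Activity is called absent if nothing occurs at 300 mg/kg.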

[4] = tested on: Mus musculus; assay: Compound was tested for toxicity after intraperitoneal injection into mice by using toxicity screen test after 4 hr; format: organism-based; conditions: in vivo, ip; how it was run: as §1
[5] = tested on: Rattus norvegicus; assay: Compound was tested for anticonvulsant activity after Oral Administration into Rats by using MES screen test after 4h,dose 30 mg/kg; number of rats out of four which were protected; format: functional
How it was run: (§2)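 Rats received the compound orally. […] Rats were tested in the MES screen at 0.25, 0.5, 1, 2 and 4 h. Each value is the number of rats protected out of 4. The test followed NINDS procedures.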

[6] = tested on: Rattus norvegicus; assay: Compound was tested for anticonvulsant activity after Oral Administration into Rats by using MES screen test after 0.25h,dose 30 mg/kg; No activity was demonstarted; format: functional, organism-based; design: dose 30 mg/kg; how it was run: as §2
[7] = tested on: Rattus norvegicus; assay: Compound was tested for anticonvulsant activity after Oral Administration into Rats by using MES screen test after 2h,dose 30 mg/kg; number of rats out of four which were protected; format: functional; how it was run: as §2
[8] = tested on: Rattus norvegicus; assay: Compound was tested for anticonvulsant activity after Oral Administration into Rats by using MES screen test after 0.5h,dose 30 mg/kg; No activity was demonstarted; format: functional, organism-based; design: dose 30 mg/kg; how it was run: as §2
[9] = tested on: Rattus norvegicus; assay: Compound was tested for anticonvulsant activity after Oral Administration into Rats by using MES screen test after 1h,dose 30 mg/kg; number of rats out of four which were protected; format: functional; how it was run: as §2
[10] = tested on: Mus musculus; assay: Anticonvulsant activity after intraperitoneal injection into mice by using scPTZ screen after 0.5 hr; format: functional
[11] = tested on: Mus musculus; assay: Compound was tested for anticonvulsant activity after intraperitoneal injection into mice by using MES screen test after 2 hr; format: functional; conditions: ip
How it was run: (§3)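 Quantitative intraperitoneal mouse testing in the MES, scPTZ or rotorod neurotoxicity screens at the peak time given for each compound (0.25–2 h). ED50 or TD50 reported in mg/kg with 95% CI and slope (SE).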

[12] = tested on: Mus musculus; assay: Compound was tested for anticonvulsant activity after intraperitoneal injection into mice by using scPTZ screen test after 2 hr; format: functional; conditions: ip; how it was run: as §3
[13] = Compound was tested for toxicity after intraperitoneal injection into mice by using neurotoxicity screen test after 2 hr; format: organism-based; conditions: mouse, in vivo, ip; how it was run: as §3
[14] = tested on: Rattus norvegicus; assay: Compound was tested for anticonvulsant activity after Oral Administration into Rats by using MES screen test after 4h,dose 12.5 mg/kg; number of rats out of four which were protected; format: functional; how it was run: as §2
[15] = tested on: Rattus norvegicus; assay: Compound was tested for anticonvulsant activity after Oral Administration into Rats by using MES screen test after 0.25h,dose 12.5 mg/kg; number of rats out of four which were protected; format: functional; how it was run: as §2
[16] = tested on: Rattus norvegicus; assay: Anticonvulsant activity after oral administration into rats; format: functional; design: concentration or dose not given beside the values
[17] = tested on: Rattus norvegicus; assay: Compound was tested for anticonvulsant activity after Oral Administration into Rats by using MES screen test after 1h,dose 12.5 mg/kg; number of rats out of four which were protected; format: functional; how it was run: as §2
[18] = tested on: Rattus norvegicus; assay: Compound was tested for anticonvulsant activity after Oral Administration into rat by using MES screen test after 4 hr; format: functional
How it was run: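 Rats dosed orally, typically at 50 mg/kg first, then mostly 12.5 mg/kg (some compounds at 30 mg/kg), and tested by maximal electroshock. Four rats per compound, scored at 0.25, 0.5, 1, 2 and 4 h as the number of rats protected out of 4.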

[19] = Compound was tested for toxicity after oral administration in rat by using neurotoxicity screen test after 0.25-24 hr; format: organism-based; conditions: in vivo
How it was run: (§4)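 Rat neurotoxicity after oral dosing, observed at 0.25, 0.5, 1, 2, 4, 6, 8 and 24 h (8 h omitted for one compound).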

[20] = tested on: Rattus norvegicus; assay: Compound was tested for anticonvulsant activity after Oral Administration into Rats by using MES screen test after 2h,dose 12.5 mg/kg; number of rats out of four which were protected; format: functional; how it was run: as §2
[21] = tested on: Rattus norvegicus; assay: Compound was tested for anticonvulsant activity after Oral Administration into Rats by using MES screen test after 4h,dose 50 mg/kg; number of rats out of four which were protected; format: functional; how it was run: as §2
[22] = tested on: Rattus norvegicus; assay: Compound was tested for anticonvulsant activity after Oral Administration into Rats by using MES screen test after 2h,dose 50 mg/kg; number of rats out of four which were protected; format: functional; how it was run: as §2
[23] = tested on: Rattus norvegicus; assay: Compound was tested for anticonvulsant activity after Oral Administration into Rats by using MES screen test after 0.25h,dose 50 mg/kg; No activity was demonstarted; format: functional, organism-based; design: dose 50 mg/kg; how it was run: as §2
[24] = tested on: Rattus norvegicus; assay: Compound was tested for anticonvulsant activity after Oral Administration into Rats by using MES screen test after 0.5h,dose 50 mg/kg; No activity was demonstarted; format: functional, organism-based; design: dose 50 mg/kg; how it was run: as §2
[25] = tested on: Rattus norvegicus; assay: Compound was tested for anticonvulsant activity after Oral Administration into Rats by using MES screen test after 1h,dose 50 mg/kg; number of rats out of four which were protected; format: functional; how it was run: as §2
[26] = tested on: Mus musculus; assay: Compound was tested for anticonvulsant activity after intraperitoneal injection into mice by using MES screen test after 1 hr; format: functional; conditions: ip; how it was run: as §3
[27] = tested on: Rattus norvegicus; assay: Compound was tested for anticonvulsant activity after Oral Administration into Rats by using MES screen test after 0.5h,dose 50 mg/kg; number of rats out of four which were protected.; format: functional; how it was run: as §2
[28] = tested on: Mus musculus; assay: Compound was tested for anticonvulsant activity after intraperitoneal injection into mice by using scPTZ screen test after 1 hr; format: functional; conditions: ip; how it was run: as §3
[29] = Partition coefficient (logP); format: physicochemical; conditions: octanol/water
How it was run: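 Partition between 1-octanol and buffer at pH 7.4, with solutions prepared in 1-octanol before buffer is added. Quantified by UV, using λmax and ε values measured in 1-octanol.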

[30] = tested on: Mus musculus; assay: Anticonvulsant activity after intraperitoneal injection into mice by using scPTZ screen test after 4 hr; format: functional
[31] = tested on: Mus musculus; assay: Compound was tested for anticonvulsant activity after intraperitoneal injection into mice by using scPTZ screen test after 0.5 hr; format: functional; conditions: ip; how it was run: as §1
[32] = Compound was tested for […] after intraperitoneal injection into mice by using neurotoxicity screen test after 2 hr; format: organism-based; conditions: mouse, in vivo, ip; how it was run: as §3
[33] = tested on: Rattus norvegicus; assay: Compound was tested for anticonvulsant activity after Oral Administration into Rats by using MES screen test after 0.25h,dose 50 mg/kg; number of rats out of four which were protected; format: functional; how it was run: as §2
[34] = tested on: Rattus norvegicus; assay: Compound was tested for anticonvulsant activity after Oral Administration into Rats by using MES screen test after 0.5h,dose 50 mg/kg; number of rats out of four which were protected; format: functional; how it was run: as §2
[35] = Protection index = TD50/ED50; format: ADME; conditions: read-out: PI
[36] = tested on: Rattus norvegicus; assay: Compound was tested for anticonvulsant activity after Oral Administration into Rats by using MES screen test after 0.25h,dose 12.5 mg/kg; No activity was demonstarted; format: functional, organism-based; design: dose 12.5 mg/kg; how it was run: as §2
[37] = tested on: Rattus norvegicus; assay: Compound was tested for anticonvulsant activity after Oral Administration into Rats by using MES screen test after 0.5h,dose 12.5 mg/kg; No activity was demonstarted; format: functional, organism-based; design: dose 12.5 mg/kg; how it was run: as §2
[38] = tested on: Rattus norvegicus; assay: Compound was tested for anticonvulsant activity after Oral Administration into Rats by using MES screen test after 1h,dose 12.5 mg/kg; No activity was demonstarted; format: functional, organism-based; design: dose 12.5 mg/kg; how it was run: as §2
[39] = Compound was tested for toxicity after oral administration in rat by using neurotoxicity screen test after 2 hr; format: organism-based; conditions: in vivo; how it was run: as §4
[40] = tested on: Rattus norvegicus; assay: Compound was tested for anticonvulsant activity after Oral Administration into Rats by using MES screen test after 2h,dose 12.5 mg/kg; No activity was demonstarted; format: functional, organism-based; design: dose 12.5 mg/kg; how it was run: as §2
[41] = Protection index = TD50/ED50 (MES); format: ADME, organism-based; conditions: rat, in vivo; read-out: PI
[42] = Protection index = TD50/ED50 (MES); conditions: mouse, in vivo; read-out: PI

| Compound | Dose [1] | Dose [2] | Dose [3] | Dose [4] | Dose [10] | TD50 at 2 h [13] | Activity [14] | ED50 [18] | TD50 [19] | Activity [21] | Activity [22] | Activity [25] | Dose [30] | also measured |
| --- | --- | --- | --- | --- | --- | --- | --- | --- | --- | --- | --- | --- | --- | --- |
| CC/C(=N/NC(N)=O)c1ccc(Sc2ccc(F)cc2)cc1 | 30 mg/kg | 100 mg/kg | 100 mg/kg | 100 mg/kg |  |  |  |  |  |  |  |  |  | Activity [5]: 3; Activity [6]: No activity; Activity [7]: 3; Activity [8]: No activity; Activity [9]: 2 |
| C/C(=N/NC(N)=O)c1ccc(Oc2ccc(Br)cc2)cc1 | 30 mg/kg | 30 mg/kg | 300 mg/kg | 100 mg/kg | 300 mg/kg | 104 mg/kg | 4 | 1.52 mg/kg | > 500 mg/kg |  |  |  |  | ED50 [11]: 12.5 mg/kg; ED50 [12]: > 110 mg/kg; Activity [15]: 1; Activity [16]: 3; Activity [17]: 4; Activity [20]: 4 |
| NC(=O)N/N=C\c1ccccc1Oc1ccccc1 |  |  |  |  |  |  |  |  |  | 1 | 1 | 2 |  | Activity [23]: No activity; Activity [24]: No activity |
| NC(=O)N/N=C/c1ccc(Sc2ccccc2)cc1 | 30 mg/kg | 30 mg/kg |  | 300 mg/kg |  | 181 mg/kg |  | 4.29 mg/kg | > 496 mg/kg | 4 | 4 | 4 |  | ED50 [26]: 15.6 mg/kg; Activity [23]: No activity; Activity [27]: 4; ED50 [28]: > 46 mg/kg |
| NC(=O)N/N=C/c1ccc(Oc2ccc(F)c(F)c2)cc1 | 100 mg/kg | 30 mg/kg |  |  | 30 mg/kg |  |  | 2.37 mg/kg | > 500 mg/kg | 4 | 4 | 4 | 300 mg/kg | logP [29]: 2.76; ED50 [26]: 14.5 mg/kg; ED50 [31]: 72.8 mg/kg; TD50 at 2 h [32]: 94.8 mg/kg; Activity [33]: 2; Activity [34]: 4; selectivity ratio [35]: 1.3 |
| CCCCOc1ccc(Oc2ccc(/C=N/NC(N)=O)cc2)cc1 | 300 mg/kg | 100 mg/kg | 300 mg/kg | 300 mg/kg | 300 mg/kg |  | 2 | 45.8 mg/kg |  |  |  |  | 300 mg/kg | Activity [36]: No activity; Activity [37]: No activity; Activity [38]: No activity; TD50 at 2 h [39]: > 100 mg/kg; Activity [40]: No activity; selectivity ratio [41]: > 2.18 |
| NC(=O)N/N=C/c1ccc(Sc2ccc(Br)cc2)cc1 | 100 mg/kg | 30 mg/kg |  | 300 mg/kg |  | 123 mg/kg | 4 |  |  |  |  |  | 300 mg/kg | ED50 [11]: 24.4 mg/kg; ED50 [12]: > 200 mg/kg; Activity [36]: No activity; Activity [16]: 1; Activity [17]: 3; Activity [20]: 4; selectivity ratio [42]: 5.03 |
